The values that follow come from ChEMBL document CHEMBL1129793, “Quantitative structure-activity relationships for the in vitro antimycobacterial activity of pyrazinoic acid esters” (J Med Chem, 1996).

Usually half-life stands for the time needed for the level to fall by half in the phase considered. A low value points to rapid decline. As a reminder, the logP is the decadic logarithm of the partition coefficient of the neutral form, usually between octanol and water. A lower logP goes with a more hydrophilic compound.

The nature of series [1]: T1/2 in equine serum. The series is classed as ADME, organism-based, Equus caballus. The settings on record: horse. Summed up:
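Ester from a 1 mg/mL stock was mixed with 5% aqueous equine serum in 0.01 M KH2PO4, pH 7.2. Remaining ester was measured by isocratic reverse-phase HPLC (80% acetonitrile/20% 0.1 M sodium acetate, pH 5.0), with UV detection at 265 nm against a standard curve. Half-life is the time to 50% conversion to the acid.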

The nature of series [2]: Partition coefficient (logP). The settings on record: octanol/water. The format is physicochemical.
In series [3] the test system is Mycobacterium avium. The series can be described thus: In vitro activity against Mycobacterium avium (MAC-101). The series is classed as functional. In short, it runs like this: (§1)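 Broth macrodilution MIC. Cultures were grown in modified Middlebrook 7H10 broth (agar and malachite green omitted) with 10% OADC and 0.05% Tween 80, shaken at 37 °C for 3 days, then diluted in 7H10 broth to 1 Klett unit/mL. Test agents were dissolved in water or DMSO and filter-sterilised, then serially diluted 2-fold in 7H10 broth at pH 5.8. Tubes were shaken at 37 °C for 7–10 days, with a drug-free control. MIC was the lowest concentration with no visible turbidity, expressed in mmol/L.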

For series [4], the system named is Mycobacterium tuberculosis. In words: In vitro activity against Mycobacterium tuberculosis (ATCC 27294). The series is classed as functional. In short, it runs like this: as §1
The test system of series [5] is Mycobacterium tuberculosis. The series can be described thus: In vitro activity against Mycobacterium tuberculosis (ATCC 35801). The series is classed as functional. In short, it runs like this:
as §1

The test system of series [6] is Mycobacterium tuberculosis. The series can be described thus: In vitro activity against Mycobacterium tuberculosis (ATCC 35828). The series is classed as functional. Summed up:
as §1

For series [7], the system named is Mycobacterium avium. The series can be described thus: In vitro activity against Mycobacterium avium (ATCC 49601). The format is functional. In short, it runs like this: as §1
The test system of another series is Mycobacterium kansasii. The series can be described thus: in vitro activity against Mycobacterium kansasii (SWK). The format is functional. Summed up:
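M. kansasii clinical isolate SWK was grown 3 days at 37 °C with shaking in modified Middlebrook 7H10 broth with 10% OADC and 0.05% Tween 80, then diluted. It was tested in serial 2-fold dilutions in 7H10 broth at pH 5.8, shaken at 37 °C for 7–10 days, with a drug-free control. MIC was the lowest concentration giving no visible turbidity, expressed in mmol/L.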

In series [1], `CCCCCCCC(C)(CCCCC)OC(=O)c1cnc(Cl)cn1` (stereo unspecified) showed a half-life of 52.8 h. In series [2], this compound registered a logP of 6.96. Besides, the “Log 1/MMIC” value in the series with Mycobacterium avium [3] is 0.744; in series [4], 2.249; in series [5] it was 1.948; in series [6], 1.647; with Mycobacterium avium [7], 0.744.

In the case of `CCCCOC(=O)c1cnc(Cl)cn1`, the half-life in series [1] was found to be 0.0917 h. The lipophilicity (logP) in series [2] was determined as 2.21. In addition, the “Log 1/MMIC” value with Mycobacterium avium [3] was found to be 0.526; in series [4], 2.934; in series [5], 3.633; in series [6], 2.633; in the series on Mycobacterium kansasii, 2.33; in the series on Mycobacterium avium [7] it was 0.225.

Regarding `CCCCCCCCC(C)(CCCC)OC(=O)c1cnc(Cl)cn1` (stereo unspecified), the half-life in series [1] came to 19 h. This compound returned a logP in series [2] of 7.05. For the same compound, the “Log 1/MMIC” value with Mycobacterium avium [3] is given as 0.744; in series [6], 1.647; with Mycobacterium kansasii, 1.346; in the series with Mycobacterium avium [7], 0.744.

Regarding `CCCCCCCCCOC(=O)c1cnc(C)cn1`, the half-life in series [1] turned out to be 0.0167 h. Moreover, the logP in series [2] is 4.46. Moreover, the “Log 1/MMIC” value in the series with Mycobacterium avium [3] amounted to 0.616; in series [4], 2.422; in series [5], 2.422; with Mycobacterium kansasii, 2.121; in the series with Mycobacterium avium [7], 0.917.

In series [1], `CCCCCCCCC(C)(C)OC(=O)c1cnc(Cl)cn1` gave a half-life of 15.9 h. In addition, the lipophilicity (logP) in series [2] is 5.51. The “Log 1/MMIC” value is given as 0.388 with Mycobacterium avium [3]; 1.592 in series [4]; 2.796 in series [5]; 1.592 in series [6]; 2.194 with Mycobacterium kansasii; 0.388 in the series with Mycobacterium avium [7].

The compound `CCCCCCC(C)(C)OC(=O)c1cnc(Cl)cn1` gave a half-life in series [1] of 8.5 h. The same compound registered a logP in series [2] of 4.39. Also, the “Log 1/MMIC” value amounted to 0.648 in the series on Mycobacterium avium [3]; 3.057 in series [4]; 1.852 in series [5]; 3.057 in series [6]; 2.455 with Mycobacterium kansasii; 0.648 with Mycobacterium avium [7].

With `CCCCCCC(C)(CCCCCC)OC(=O)c1cnc(Cl)cn1`, the half-life in series [1] was 18 h. For the same compound, in series [2], the logP is 7.08. The “Log 1/MMIC” value was determined as 0.744 with Mycobacterium avium [3]; 3.152 in series [4]; 2.851 in series [5]; 2.851 in series [6]; 2.249 with Mycobacterium kansasii; 1.346 in the series on Mycobacterium avium [7].

For the compound `CCCCCC(C)OC(=O)c1cnc(Cl)cn1` (stereo unspecified), in series [1], the half-life was found to be 0.27 h. In series [2], the lipophilicity (logP) was found to be 3. The “Log 1/MMIC” value stood at 0.904 with Mycobacterium avium [3]; 3.631 in series [4]; 2.711 in series [5]; 3.631 in series [6]; 3.313 with Mycobacterium kansasii; 0.904 with Mycobacterium avium [7].

As to `CCCCCC(C)(CCCCC)OC(=O)c1cnc(Cl)cn1`, the half-life in series [1] turned out to be 6 h. This compound showed a logP in series [2] of 5.82. The “Log 1/MMIC” value in the series on Mycobacterium avium [3] is 0.708; in series [6] it was 1.31; in the series on Mycobacterium kansasii it was 1.611; in the series on Mycobacterium avium [7], 0.708.

`CCCCCCC(C)(CCCC)OC(=O)c1cnc(Cl)cn1` (stereo unspecified) returned a half-life in series [1] of 10.8 h. In series [2], this compound showed a logP of 5.93. Moreover, the “Log 1/MMIC” value with Mycobacterium avium [3] came out at 0.106; in series [5] it was 1.611; in series [6], 1.31; in the series on Mycobacterium kansasii it was 1.912; with Mycobacterium avium [7], 0.106.

In turn, `CCCCCCCCC(CC)OC(=O)c1cnc(Cl)cn1` (stereo unspecified) yielded a half-life in series [1] of 0.15 h. Moreover, the logP in series [2] is 5.99. Further, the “Log 1/MMIC” value with Mycobacterium avium [3] turned out to be 0.087; in series [4], 3.097; in series [5], 2.495; in series [6], 2.495; in the series on Mycobacterium kansasii, 3.398; with Mycobacterium avium [7] it was 0.087.

Turning to `CCCCCC(C)(CCCC)OC(=O)c1cnc(Cl)cn1` (stereo unspecified), the half-life in series [1] came out at 6.5 h. In series [2], this compound gave a logP of 5.3. For the same compound, the “Log 1/MMIC” value came to 0.087 with Mycobacterium avium [3]; 1.893 in series [4]; 1.592 in series [5]; 1.291 in the series with Mycobacterium kansasii; 0.087 in the series on Mycobacterium avium [7].

In series [1], `CCCCCCCCCCCOC(=O)c1cnc(Cl)cn1` registered a half-life of 0.1 h. The compound also showed a logP in series [2] of 5.98. The “Log 1/MMIC” value in the series with Mycobacterium avium [3] is 1.291; in series [4] it was 3.097; in series [5], 2.796; in series [6], 2.796; with Mycobacterium kansasii, 3.717; with Mycobacterium avium [7] it was 1.592.
